Measurements reported in publication PMC3276733 (Journal of Medicinal Chemistry, 2012).
Where two headings read alike, the source gives them in different places.

Key:
tadpoles [1] = conditions: cited from earlier work
[2] = molecular target: rat α1β2γ2L GABAA receptors expressed in Xenopus laevis oocytes (Rattus norvegicus, UniProt P62813); type: cell-based; conditions: 2 μM GABA, compound up to 10 μM
Summary of the method: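 Rat α1, β2, γ2L cRNA (equal parts, 20-40 ng total) injected into defolliculated stage V-VI oocytes, which were held at 18 °C in supplemented ND96 (pH 7.4) and recorded 2-5 days later. Two-electrode voltage clamp at −70 mV. Response was the current ratio with/without compound, against 2 μM GABA. Direct gating: 10 μM compound without GABA, as a ratio to the 2 μM GABA current. ≥4 oocytes; SEM.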

[3] = molecular target: α1(Q241L)β2γ2L GABAA receptors (Rattus norvegicus, UniProt P62813, Q268L); assay: Potentiation of GABA currents in oocytes expressing the steroid-insensitive α1; type: cell-based; conditions: GABA 2 TM, −70 mV, 4 WT and 4 mutant oocytes
tadpoles [4] = assay: Tadpole loss of righting reflex; type: in vivo; conditions: loss of swimming reflex; None = all tadpoles had a swimming response at 10 μM
[5] = read-out: tadpole LRR EC50, loss of righting reflex, literature values ref 14

Question: With `C[C@@]12CC[C@H](O)C[C@H]1CC[C@@H]1[C@@H]2CC[C@@]2(C)C(=O)CC[C@@H]12` (single isomer, unassigned) [compound ent-2, ent-androsterone] as the compound, how does the EC50 (tadpoles [1]; [5]) read?
Answer: 1.42 ± 0.18 µM

Question: With `C[C@@]12CC[C@H](O)C[C@H]1CC[C@@H]1[C@@H]2[C@H](OCc2ccccc2)C[C@@]2(C)C(=O)CC[C@@H]12` (single isomer, unassigned) [compound ent-4, (3β,5β,8α,9β,10α,11α,13α,14β)-11-Benzyloxy-3-hydroxyandrostan-17-one] as the compound, how does the “effect on GABA-mediated currents” value [2] read?
Answer: weakly inhibit

Question: Which “effect of the α1 Q241L mutation on potentiation of GABA currents” value (“effect of the α1 Q241L mutation” for short) ([3]; compound 1 TM) does the source give for `C[C@@]12CC[C@H](O)C[C@H]1C[C@@H](OCc1ccccc1)[C@@H]1[C@@H]2CC[C@@]2(C)C(=O)CC[C@@H]12` (single isomer, unassigned) [compound ent-6, (3β,5β,7α,8α,9β,10α,13α,14β)-7-Benzyloxy-3-hydroxyandrostan-17-one] here?
Answer: abolishes, completely or nearly completely

Question: For `C[C@@]12CC[C@H](O)C[C@H]1C[C@@H](OCc1ccccc1)[C@@H]1[C@@H]2CC[C@]2(C)[C@H]1CC[C@]21CO1` (single isomer, unassigned) [compound ent-7, (3β,5β,7α,8α,9β,10α,13α,14β,17α)-Spiro[7-Benzyoxyandrostane-17,2′-oxiran]-3-ol], which “effect of the α1 Q241L mutation” value ([3]; compound 0.5 TM) is on record?
Answer: abolishes, completely or nearly completely

Question: With `C[C@@]12CC[C@H](O)C[C@H]1CC[C@@H]1[C@@H]2CC[C@]2(C)[C@H]1CC[C@]21CO1` (single isomer, unassigned) [ent-3] as the compound, how does the EC50 (tadpoles [1]; [5]) read?
Answer: 1.08 ± 0.01 µM

Question: For `CC(=O)[C@H]1CC[C@H]2[C@@H]3CC[C@H]4C[C@H](O)CC[C@]4(C)[C@H]3CC[C@]12C` [compound 1, allopregnanolone], which EC50 (tadpoles [1]; read-out: Tadpole LSR EC50, loss of swimming reflex, literature values ref 27) is on record?
Answer: 5.5 ± 0.5 µM

Question: What about the EC50 (tadpoles [1]; read-out: tadpole LRR EC50, loss of righting reflex, literature values ref 27) of the same compound?
Answer: 0.42 ± 0.04 µM

Question: What about the “effect of the α1 Q241L mutation” value ([3]; compound 0.5 TM) of the same compound?
Answer: eliminates the potentiation

Question: With `C[C@]12CC[C@@H](O)C[C@@H]1CC[C@@H]1[C@@H]2CC[C@]2(C)C(=O)CC[C@@H]12` [compound 2, androsterone] as the compound, how does the EC50 (tadpoles [1]; [5]) read?
Answer: 3.38 ± 0.9 µM

Question: With `C[C@]12CC[C@@H](O)C[C@@H]1CC[C@@H]1[C@@H]2CC[C@@]2(C)[C@H]1CC[C@@]21CO1` [compound 3] as the compound, how does the EC50 (tadpoles [1]; [5]) read?
Answer: 1.35 ± 0.01 µM

Question: With `C[C@]12CC[C@@H](O)C[C@@H]1CC[C@@H]1[C@@H]2[C@@H](OCc2ccccc2)C[C@]2(C)C(=O)CC[C@@H]12` [compound 4, (3α,5α,11β)-11-Benzyloxy-3-hydroxyandrostan-17-one] as the compound, how does the “effect of the α1 Q241L mutation” value ([3]; compound 1 TM) read?
Answer: abolishes, completely or nearly completely

Question: With `C[C@]12CC[C@@H](O)C[C@@H]1CC[C@@H]1[C@@H]2[C@@H](OCc2ccccc2)C[C@@]2(C)[C@H]1CC[C@@]21CO1` [compound 5, (3α,5α,11β,17β)-Spiro[11-benzyloxyandrostane-17,2′-oxiran]-3-ol] as the compound, how does the “effect of the α1 Q241L mutation” value ([3]; compound 0.5 TM) read?
Answer: abolishes, completely or nearly completely

Question: With `C[C@]12CC[C@@H](O)C[C@@H]1C[C@H](OCc1ccccc1)[C@@H]1[C@@H]2CC[C@]2(C)C(=O)CC[C@@H]12` [compound 6, (3α,5α,7β)-7-Benzyloxy-3-hydroxyandrostan-17-one] as the compound, how does the “effect on GABA-mediated currents” value [2] read?
Answer: weakly inhibit

Question: And the “Tadpole LSR EC50” value (tadpoles [4])?
Answer: None^e

Question: Which “effect on GABA-mediated currents” value [2] does the source give for `C[C@]12CC[C@@H](O)C[C@@H]1C[C@H](OCc1ccccc1)[C@@H]1[C@@H]2CC[C@@]2(C)[C@H]1CC[C@@]21CO1` [compound 7, (3α,5α,7β,17β)-Spiro-[7-Benzyloxyandrostane-17,2′-oxiran]-3-ol] here?
Answer: weakly inhibit
